Screening results deposited in PubChem BioAssay by several laboratories.
Hits are enriched below; roughly 1.8% of the tested compounds scored in any of these assays.
PREPL inh: PREPL enzyme inhibitors, primary screen, biochemical, fluorescence polarization; Prolyl endopeptidase-like (Homo sapiens), Q4J6C6; recombinant PREPL, fluorescence polarization activity-based probe; inhibition, % at 5.96 µM; 320,000 compounds, 0.68% hits;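 also: 0% = enzyme with DMSO and 100% = wells lacking enzyme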
iPSC survival up: enhancers of single-cell hiPSC survival, primary screen, ATPlite luminescence; 100% = ROCK inhibitor wells, 0% = DMSO; survival enhancement, % at 20 µM; 360,000 compounds, 0.044% hits; in the data active = survival enhancement above about 18%;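 also: cells exposed to compounds for 16 hours before the ATP read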
SKN-1 inh: suppressors of acrylamide-induced Pgst-4::GFP reporter in worms, primary screen, SKN-1 inhibitor project, whole organism, uHTS, GFP/RFP fluorescence ratio, strain VP596 | 360,000 compounds, 0.49% hits | inhibition, % at 21.8 µM | AID 624304, 2012 | C. elegans VP596 Pgst-4::GFP/RFP ratio, 24 h;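 active = interference check ratio from 0.5 to 1.5 plus GFP to RFP signal ratio inhibition reaching or exceeding a fixed threshold, cut at about 30% in these data, passing the limit was not always enough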
eLon inh: inhibitors of E. coli Lon protease, primary screen, biochemical, fluorescence polarization; P0A9M0; 360,000 compounds, 0.42% hits; AID 602123, 2011; purified E. coli Lon protease; inhibition, % at 7.94 µM; in the data active = inhibition above about 13%, passing the limit was not always enough;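 also: 0% = enzyme with probe and DMSO and 100% = no enzyme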
MT1-MMP act inh: blockers of MT1-MMP proenzyme processing, primary screen, HT1080 RFP-PRO-GFP cells, GFP/RFP fluorescence | Matrix metalloproteinase-14 (Homo sapiens), P50281 | GFP/RFP ratio fluorescence, overnight; percent of plate control window, DMSO zero | GFP/RFP ratio change, % at 20 µM | 360,000 compounds, 0.061% hits;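 active = GFP/RFP ratio change of at least 30% with cell ATP level not reduced by more than half and red fluorescence within 50% of control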
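Assay system: HT1080 RFP-PRO-GFP cells. Benchmarks: DMSO vehicle wells and RFP-L50D-GFP reporter cell wells. Times: overnight cell settling, then overnight compound exposure, 37 °C, 5% CO2. Compound: 20 µM single dose, 1% DMSO. Read-out basis: GFP/RFP fluorescence ratio.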
Tb MetRS inh: T. brucei MetRS inhibitors, primary screen, biochemical, luminescence. purified T. brucei MetRS, ATP depletion, Kinase-Glo luminescence. inhibition, % at 11.9 µM. 360,000 compounds, 0.4% hits. AID 624268, 2012;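 active = inhibition above a per-plate cutoff of the control wells' mean inhibition plus 3 SD, cut at about 5.5% in these data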;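 also: 0% = DMSO wells median and 100% = median of wells with control inhibitor compound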
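assay system = parasite MetRS enzyme | timing = 15 min preincubation, 2 h reaction, all 25 °C | evaluation = percent inhibition relative to median high and low control wells | medium = HEPES buffer containing pyrophosphatase, BSA, spermine, DTT | compound = single dose, 11.9 µM final nominal, 0.9% final DMSO | detection = Kinase-Glo luminescence, ATP depletion format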
PREPL inh cf: human PREPL enzyme inhibitors, confirmation, biochemical, fluorescence polarization. 2,000 compounds, 67% hits. AID 2803, 2010. recombinant PREPL, fluorescence polarization activity probe. shares compounds with PREPL inh. inhibition, % at 5.96 µM;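 also: 0% = protein with DMSO and 100% = wells lacking protein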
Numbers without * were called inactive; · = not tested or not shown. Rule as the data show it, unless noted: active = inhibition above about 43%; inactive = the rest.

SMILES	PREPL inh	iPSC survival up	SKN-1 inh	eLon inh	MT1-MMP act inh	Tb MetRS inh	PREPL inh cf
Cc1cc(C)c2nc(C)cc(N/N=C/c3ccc(O)cc3)c2c1	72*	-1	-14	0	-30	0	68*
COc1cc2c(C#N)c(N3CCN(c4ccccc4OC)CC3)nc(N)c2c(N)n1	49*	-3	-5	-3	-5	0	46*
CCCCN(C)c1c(C)nc2ccc(C(=O)NCCCn3ccnc3)cn12	·	-1	18	-4	-2	0	·
CCOC(=O)N1CCN(c2nc3ccc(C(=O)c4ccccc4)cc3n3cnnc23)CC1	61*	0	-12	-4	-4	-1	31
C#CCOCCOCCOCCNc1nc(N2CCOCC2)nc(N2CCN(C(=O)[C@H](Cc3cc4ccccc4[nH]3)n3cc([C@@H](N)C(C)CC)nn3)CC2)n1 (some centres undefined)	24	-2	10	11	4	0	·
COc1cc(C#Cc2c(-c3cncn3C)n(C)c3ccc(-c4cnc(N5CCOCC5)nc4)cc23)cc(OC)c1	33	5	-3	-8	-11	0	·
O=C(NC1CCCCC1)C(c1ccccc1)N(Cc1ccc2c(c1)OCO2)C(=O)c1cnsn1 (centres undefined)	46*	-1	-4	0	-15	0	33
NC(=O)c1ccc(N2CCNC(=O)C2)c([N+](=O)[O-])c1	3	0	18	4	-3	0	·
Nc1nc2ccccc2cc1-c1cccs1	-23	0	-3	0	1	0	·
CCCCCCCCCCCCCCCC[n+]1cccc(C(=O)N(CC)CC)c1	50*	-1	3	4	-9	-1	51*
Cc1cc(O)c(C)c(O)c1/C=N/NC(=O)c1cccnc1	8	0	-5	3	0	0	·
O=[N+]([O-])c1ccc(N2CCN(Cc3cccc([N+](=O)[O-])c3)CC2)cc1	45*	0	19	-5	8	1	44*
COc1cc(/C=C2/C(=N)N3C(=NC2=O)SN=C3S(C)(=O)=O)ccc1OC(=O)c1ccco1	62*	0	6	-57	-53	0	80*
CCc1c(C)nc2cc(-c3ccc(OC)c(OC)c3)nn2c1N1CCC(C)CC1	7	1	8	0	13	0	·
O=C(NCCc1c[nH]c2ccccc12)C(=O)NCC(c1cccnc1)N1CCN(c2ccccc2)CC1 (centres undefined)	52*	1	4	-1	4	0	46*
CCC(C(=O)NCc1ccco1)n1nc(C)c2c(C)n(-c3ccccc3)nc2c1=O (centres undefined)	0	0	5	-2	0	0	·
COc1ccc(/C=C/c2nc3ccccc3n2Cc2ccccc2OC)cc1	49*	-2	5	-5	-16	0	47*
C#CCOCCOCCOCCNc1nc(N2CCN(C(=O)[C@H](Cc3ccc(O)cc3)n3cc([C@@H](N)CC(C)C)nn3)CC2)nc(N2CCN(C(=O)[C@H](Cc3cc4ccccc4[nH]3)n3cc([C@@H](N)CC(C)C)nn3)CC2)n1	53*	·	·	·	·	·	50*
Cc1nc2ccc(C(=O)N(C)Cc3ccccc3)cn2c1N(C)C(=O)CCc1ccccc1	·	0	15	-6	5	0	·
CCSc1nc2cc(OC)c(OC)cc2c(=O)n1CCc1ccccc1	13	0	17	-2	-1	-1	·
COc1ccc(/C(C)=C2\SC(=S)N(CCC(=O)O)C2=O)cc1	0	-2	3	-5	0	3	·
CCN1CCN(S(=O)(=O)c2ccc(Cl)c(C(=O)N(C)Cc3cccc(Cl)c3Cl)c2)CC1	55*	0	2	-1	-4	0	42
O=C(C1=C[C@@H](c2ccc3c(c2)OCO3)C[C@@H](OCc2ccc(CO)cc2)O1)N1CCOCC1	50*	-2	-5	5	1	0	44*
CCOc1ccc(-c2c(=O)n(OCc3ccccn3)c3ccccc3[n+]2[O-])cc1	68*	-1	13	-13	0	-1	50*
O=C(C1=C[C@@H](c2ccc(C(F)(F)F)cc2)C[C@@H](OCc2ccc(CO)cc2)O1)N1CCN(Cc2ccc3c(c2)OCO3)CC1	64*	-2	3	-10	0	0	58*
SMILES	PREPL inh	iPSC survival up	SKN-1 inh	eLon inh	MT1-MMP act inh	Tb MetRS inh	PREPL inh cf
CCN(CC)C(=O)C1=C(C)N(Cc2ccc(C(C)(C)C)cc2)C(=O)C(CC(=O)NCc2cccs2)C1 (centres undefined)	·	6	6	4	7	-1	·
CN(C)c1ccc(CCc2ccc(N)cc2)cc1	4	0	3	-13	-8	0	·
COc1ccc(/C=N\NC(=O)c2cc(O)c(O)c(O)c2)cc1CN1CCN(c2ccc(F)cc2)CC1	54*	0	9	-8	-1	1	20
O=C(O)c1ccc(/C=N/NC(=O)C(O)(c2ccccc2)c2ccccc2)cc1	2	0	-1	3	2	-1	·
Cc1c(CCOC(=O)C23CC4CC(CC(C)(C4)C2)C3)sc[n+]1CC(=O)c1ccccc1	48*	-1	-3	-9	-3	0	44*
COc1ccccc1NS(=O)(=O)c1cccc(N2CC(O)=C(c3ccccc3)C2=N)c1	8	-2	-9	1	-2	0	·
COc1cc(C#Cc2c(-c3cncn3C)n(C)c3ccc(-c4ccc(CN5CCOCC5)cc4)cc23)cc(OC)c1	45*	-5	21	-6	-7	0	29
COc1ccc(/C=N/Nc2cc(C)nc3ccc(OC)cc23)c(OC)c1	89*	-1	-15	-13	-16	0	81*
COc1cc(N=Nc2cccc(S(N)(=O)=O)c2)c2ccccc2c1N	61*	-1	8	-226	-29	-1	59*
CC1CCC(NC(=O)CN2C(=O)NC3(CCCCCC3)C2=O)CC1 (centres undefined)	-2	0	14	-4	0	0	·
O=c1[nH]n2c(=O)c3c([nH]c2c1N=Nc1cccc(Cl)c1)CCCC3	55*	0	-6	-5	24	0	58*
CC(NC(=O)c1ccco1)C(=O)OCC(=O)c1ccc(Cl)s1 (centres undefined)	7	4	-3	-7	-2	0	·
CN(C)/C=N/c1cc(=O)[nH]c(=O)n1CC1CC1	-1	0	-1	-3	1	0	·
O=C(c1ccc(-n2cncn2)c([N+](=O)[O-])c1)N1CCN(S(=O)(=O)c2ccc(Cl)cc2)CC1	5	0	19	-9	-7	3	·
